16 compounds from PubChem BioAssay can be followed below.

Experiment [1] in a line: reducers of endogenous Her2 protein level, primary screen, SKBR3 breast tumor cells, AlphaScreen, ATP viability (AID 461;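 active = Her2 level under about 52% in both replicate screens, with viability over 70% of control, limit read from the data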;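 as to Her2 level: lower value means less Her2 protein in the cells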;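 as to viability: percent of carrier control wells set as 100% viability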). Conditions: 18-24 h, measured here: SKBR3 viability, ATP luminescence, at 10 µM.
The target in experiment [2] is Receptor tyrosine-protein kinase erbB-2 (Homo sapiens) (UniProt P04626). The experiment is described as above. The following applies: 18-24 h, at 10 µM, stronger effect = lower value.
Chain of Receptor tyrosine-protein kinase erbB-2 (Homo sapiens) (P04626 whole entry, looked up): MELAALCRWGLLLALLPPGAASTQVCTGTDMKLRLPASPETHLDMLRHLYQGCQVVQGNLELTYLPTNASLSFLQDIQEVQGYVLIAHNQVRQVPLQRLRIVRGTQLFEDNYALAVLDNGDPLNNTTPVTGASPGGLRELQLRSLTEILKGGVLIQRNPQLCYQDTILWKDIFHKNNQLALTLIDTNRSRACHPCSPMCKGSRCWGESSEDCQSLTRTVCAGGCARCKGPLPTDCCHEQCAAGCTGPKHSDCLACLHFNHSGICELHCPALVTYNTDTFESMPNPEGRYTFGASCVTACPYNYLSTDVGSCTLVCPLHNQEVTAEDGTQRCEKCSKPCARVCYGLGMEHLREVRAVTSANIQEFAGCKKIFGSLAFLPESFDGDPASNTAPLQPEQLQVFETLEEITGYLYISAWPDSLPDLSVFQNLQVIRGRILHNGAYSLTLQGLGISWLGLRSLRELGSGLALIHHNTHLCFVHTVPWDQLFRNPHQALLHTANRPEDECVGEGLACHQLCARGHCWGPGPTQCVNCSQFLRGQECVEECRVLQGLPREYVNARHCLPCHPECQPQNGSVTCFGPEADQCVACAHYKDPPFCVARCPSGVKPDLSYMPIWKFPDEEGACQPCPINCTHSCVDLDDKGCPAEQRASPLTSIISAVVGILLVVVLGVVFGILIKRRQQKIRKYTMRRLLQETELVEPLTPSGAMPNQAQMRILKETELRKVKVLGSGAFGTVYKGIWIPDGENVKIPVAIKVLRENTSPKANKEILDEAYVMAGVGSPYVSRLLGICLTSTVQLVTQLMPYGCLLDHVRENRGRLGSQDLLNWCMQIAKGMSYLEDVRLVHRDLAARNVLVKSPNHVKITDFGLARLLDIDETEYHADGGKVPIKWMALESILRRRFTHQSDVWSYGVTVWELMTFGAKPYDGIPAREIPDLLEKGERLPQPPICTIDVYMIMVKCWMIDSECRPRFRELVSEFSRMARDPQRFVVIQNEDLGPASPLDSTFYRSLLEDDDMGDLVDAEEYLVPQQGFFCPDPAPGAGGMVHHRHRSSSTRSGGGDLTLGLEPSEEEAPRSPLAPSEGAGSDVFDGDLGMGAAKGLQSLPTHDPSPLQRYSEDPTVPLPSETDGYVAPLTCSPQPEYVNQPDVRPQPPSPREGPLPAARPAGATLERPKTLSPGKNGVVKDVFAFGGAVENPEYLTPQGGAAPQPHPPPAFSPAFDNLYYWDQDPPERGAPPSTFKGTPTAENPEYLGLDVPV
The nature of experiment [3]: SK-BR-3 cell growth inhibitors, pilot screen, 24 h, human (AID 572).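 Also: compound exposure lasted between 18 and 24 h rather than exactly 24 h; 100% = carrier-treated control wells.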 The following applies: SK-BR-3 viability, CellTiter-Glo luminescence, at 10 µM, stronger effect = lower value. On the technique in general: ATP-based viability assays read luminescence as a measure of living cells.
A short description of experiment [4]: HUVEC growth inhibition – cell-based, human, primary screen (AID 575;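 active = viability at or below 30% in both replicate assays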;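 also: 100% = median of untreated cell wells with 0.1% DMSO on each plate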). The following applies: HUVEC proliferation, CellTiter-Glo luminescence, 72 h; at 10 µM; stronger effect = lower value. Put shortly: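 Material: primary human umbilical vein endothelial cells / Schedule: 72 h exposure, 37 °C, 5% CO2, 30 min RT equilibration / Signal: ATP-based CellTiter-Glo luminescent read / Read-out basis: percent of median DMSO-control luminescence / Control set: 32 DMSO-only cell-control wells (high), 32 MePR drug-control wells (low) per plate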

Experiment [5] can be described thus: growth inhibitors of H69AR lung tumor, primary screen, human, duplicate replicates (AID 580;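 active = viability at or under a set limit in both replicates, limit being median viability minus 3 SD, cut at about 48% in these data, passing the limit was not always enough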;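 also: 100% = mean luminescence of untreated wells and 0% = no signal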). Conditions: H69AR lung tumor cells viability, ATP luminescence, 72 h; at 10 µM; stronger effect = lower value.
Experiment [6] can be described thus: reversal of MRP1-mediated doxorubicin resistance, pilot screen, H69AR cells, doxorubicin co-treatment (AID 601;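 active = viability loss from added drug above about 55%, and viability with drug at most 40%, in both replicates, limit read from the data, passing the limit was not always enough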). The following applies: CellTiter-Glo, 72 h, at 10 µM; for differential viability (reversal): stronger effect = higher value.
The nature of experiment [7]: 384-well plate pilot, post-Golgi transport modulator project, inhibition of yeast transport mutant growth (AID 636; in the data active = inhibition above about 31%). The following applies: absorbance 615 nm, about 18 h, stronger effect = higher value.
Experiment [8] is described as follows: growth suppression of yeast trafficking mutant, preliminary HTS, modulators of trafficking downstream of Golgi apparatus project, 1536-format plate, OD 615 nm (AID 637; in the data active = inhibition above about 30%). Conditions: yeast transport mutant growth, absorbance 615 nm, 18 h; stronger effect = higher value.
[9] abbreviates: H69AR cells + 2 uM doxorubicin, measured here: viability with 2 uM doxorubicin, stronger effect = lower value.
Where [10] appears, read: H69AR cells, compound alone cytotoxicity.

The structures appear in SMILES notation. The source made the active and inactive calls.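 The calls were made as follows, unless noted: active = viability at or below 10% of carrier control in both of two separate runs; inconclusive = viability at or below 10% in only one of the two runs; inactive = the rest.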 Peptide text beside a SMILES is read from it. * marks the point of attachment. Boc = CC(C)(C)OC(=O)*

For orientation: viability means a read-out of living cells in per cent, often relative to untreated cells. As usually defined, the inhibition is the relative decrease from the control value, in per cent. With `Cc1nc2c(C(=O)O)cnn2c(C)c1Cc1ccccc1F`, the viability in experiment [1] is 97.5%; in experiment [3] it was 97.5% (inactive); in experiment [4], 70.6% (inactive); in experiment [5], 87.4% (inactive); in experiment [6] (setting [9]) it was 84.8%; in experiment [6] (setting [10]) it was 87.4%. In addition, the Her2 level in experiment [2] is 141% (inactive). The differential viability (reversal) in experiment [6] (H69AR cells + 2 uM doxorubicin) is 2.52% (inactive). Besides, the values for the inhibition in experiment [7] and in experiment [8] were 1.84% (inactive) and -8.33% (inactive), respectively.
Take `O=C(Nc1ccc2c(c1)OCO2)c1cc2ncc(Br)cn2n1`: the viability is 101% in experiment [1]; 101% (inactive) in experiment [3]; 84.8% (inactive) in experiment [4]; 86.8% (inactive) in experiment [5]; 104% in experiment [6] (setting [9]); 86.8% in experiment [6] (setting [10]). Also, in experiment [2], the Her2 level was 104% (inactive). Also, the differential viability (reversal) in experiment [6] (H69AR cells + 2 uM doxorubicin) was -17.3% (inactive). The inhibition in experiment [7] is -4.67% (inactive); in experiment [8] it was -0.16% (inactive).
With `O=C1CC(N2CCN(c3cccc(C(F)(F)F)c3)CC2)C(=O)N1c1ccccc1` (stereo not given), the viability is 93.5% in experiment [1]; 93.5% (inactive) in experiment [3]; 92.3% (inactive) in experiment [4]; 103% (inactive) in experiment [5]; 90% in experiment [6] (setting [9]); 103% in experiment [6] (setting [10]). The Her2 level in experiment [2] was 112% (inactive). In addition, in experiment [6] (H69AR cells + 2 uM doxorubicin), the differential viability (reversal) is 13% (inactive). In addition, the inhibition in experiment [7] was -2.08% (inactive); in experiment [8], -12.7% (inactive).
Regarding `CCN1C(=O)NC(c2cc(Br)ccc2OC)C(C(=O)OC)=C1C` (stereo not given), the viability was 104% in experiment [1]; 104% (inactive) in experiment [3]; 104% (inactive) in experiment [4]; 95.3% (inactive) in experiment [5]; 98% in experiment [6] (setting [9]); 95.3% in experiment [6] (setting [10]). In addition, the Her2 level in experiment [2] was 114% (inactive). Further, the differential viability (reversal) in experiment [6] (H69AR cells + 2 uM doxorubicin) is -2.65% (inactive). Moreover, the inhibition was -2.63% (inactive) in experiment [7] and -8.1% (inactive) in experiment [8].
With `COc1ccc(C(=O)Nc2ccc(C)cn2)c(OC)c1`, the viability in experiment [1] is 73.5%; in experiment [3] it was 73.5% (inactive); in experiment [4], 102% (inactive); in experiment [5], 85.4% (inactive); in experiment [6] (setting [9]) it was 74.2%; in experiment [6] (setting [10]) it was 85.4%. In experiment [2], the Her2 level was 77% (inactive). Moreover, the differential viability (reversal) in experiment [6] (H69AR cells + 2 uM doxorubicin) is 11.2% (inactive). In addition, the inhibition is -4.19% (inactive) in experiment [7] and 0.98% (inactive) in experiment [8].
Consider `Cc1ccccc1C1CC(c2ccccc2)Nc2ncnn21` (stereo not given), for which the viability in experiment [1] is 90%; in experiment [3] it was 90% (inactive); in experiment [4], 94.8% (inactive); in experiment [5], 64.2% (inactive); in experiment [6] (setting [9]), 95.3%; in experiment [6] (setting [10]) it was 64.2%. Further, the Her2 level in experiment [2] was 87.5% (inactive). For the same compound, the differential viability (reversal) in experiment [6] (H69AR cells + 2 uM doxorubicin) is -31.1% (inactive). Besides, the results for the inhibition in experiment [7] and in experiment [8] were 1.47% (inactive) and -6.39% (inactive), respectively.
With `CC(C)CC(NC(=O)OC(C)(C)C)C(=O)NC(C(=O)NC(C)C(N)=O)C(C)C` (stereo not drawn) (Boc-Leu-Val-Ala-NH2; configuration not given here), the viability in experiment [1] is 102%; in experiment [3] it was 102% (inactive); in experiment [4], 94.2% (inactive); in experiment [5], 112% (inactive); in experiment [6] (setting [9]), 93%; in experiment [6] (setting [10]), 112%. For the same compound, in experiment [2], the Her2 level was 107% (inactive). Besides, the differential viability (reversal) in experiment [6] (H69AR cells + 2 uM doxorubicin) is 19.3% (inactive). For the same compound, the inhibition in experiment [7] was -4.27% (inactive); in experiment [8], -3.23% (inactive).
For the compound `COc1ccc(OC)c(C2C(C(=O)Nc3cccnc3)=C(C)NC3=C2C(=O)CCC3)c1` (stereo not given), the viability in experiment [1] is 101%; in experiment [3], 101% (inactive); in experiment [4], 88.3% (inactive); in experiment [5] it was 98.4% (inactive); in experiment [6] (setting [9]), 83.3%; in experiment [6] (setting [10]) it was 98.4%. In experiment [2], the Her2 level was 81% (inactive). In experiment [6] (H69AR cells + 2 uM doxorubicin), the differential viability (reversal) was 15.1% (inactive). For the same compound, the inhibition in experiment [7] was -6.22% (inactive); in experiment [8], 1.8% (inactive).
In the case of `Cc1nn(-c2ccccc2)c(C)c1/C=N/O`, the viability in experiment [1] was 106%; in experiment [3], 106% (inactive); in experiment [4], 100% (inactive); in experiment [5], 96.5% (inactive); in experiment [6] (setting [9]) it was 85.1%; in experiment [6] (setting [10]) it was 96.5%. In addition, the Her2 level in experiment [2] was 104% (inactive). Moreover, in experiment [6] (H69AR cells + 2 uM doxorubicin), the differential viability (reversal) was 11.4% (inactive). For the same compound, the inhibition in experiment [7] is -4.73% (inactive); in experiment [8], 3.93% (inactive).
With `O=C1CC2CS(=O)(=O)CC2N1c1ccc(Oc2ccccc2)cc1` (stereo not given), the viability in experiment [1] was 99%; in experiment [3], 99% (inactive); in experiment [4], 78.6% (inactive); in experiment [5], 95.6% (inactive); in experiment [6] (setting [9]) it was 98%; in experiment [6] (setting [10]), 95.6%. Also, the Her2 level in experiment [2] is 87% (inactive). Further, the differential viability (reversal) in experiment [6] (H69AR cells + 2 uM doxorubicin) was -2.44% (inactive). Further, the inhibition in experiment [7] is -5.47% (inactive); in experiment [8], 3.11% (inactive).
In the case of `OCC#CCSc1nnc(-c2ccccc2Br)o1`, the viability in experiment [1] is 118%; in experiment [3], 118% (inactive); in experiment [4], 85.3% (inactive); in experiment [5], 86.2% (inactive); in experiment [6] (setting [9]) it was 80.2%; in experiment [6] (setting [10]), 86.2%. Besides, in experiment [2], the Her2 level is 109% (inactive). Moreover, the differential viability (reversal) in experiment [6] (H69AR cells + 2 uM doxorubicin) was 5.93% (inactive). In addition, the figures for the inhibition in experiment [7] and in experiment [8] were 0% (inactive) and 4.26% (inactive), respectively.
As for `CCOc1ccccc1NC(=O)CCN1CCN(S(=O)(=O)c2ccc(Br)cc2)CC1`, the viability in experiment [1] is 119%; in experiment [3], 119% (inactive); in experiment [4], 100% (inactive); in experiment [5] it was 86.9% (inactive); in experiment [6] (setting [9]), 75.7%; in experiment [6] (setting [10]) it was 86.9%. For the same compound, in experiment [2], the Her2 level was 87.5% (inactive). Moreover, the differential viability (reversal) in experiment [6] (H69AR cells + 2 uM doxorubicin) was 11.2% (inactive). Also, the inhibition in experiment [7] is -6.8% (inactive); in experiment [8], 1.13% (inactive).
For `CS(=O)(=O)N(CC(=O)NCc1ccccn1)c1ccc2c(c1)OCCO2`, the viability is 104% in experiment [1]; 104% (inactive) in experiment [3]; 96.8% (inactive) in experiment [4]; 97.8% (inactive) in experiment [5]; 87.9% in experiment [6] (setting [9]); 97.8% in experiment [6] (setting [10]). Also, in experiment [2], the Her2 level was 104% (inactive). In addition, the differential viability (reversal) in experiment [6] (H69AR cells + 2 uM doxorubicin) is 9.83% (inactive). Moreover, the inhibition in experiment [7] is -6.93% (inactive); in experiment [8] it was 4.35% (inactive).
In the case of `CNC(=O)c1c(O)c2cccc3c2n(c1=O)CC3`, the viability in experiment [1] is 83.5%; in experiment [3] it was 83.5% (inactive); in experiment [4], 101% (inactive); in experiment [5], 89.5% (inactive); in experiment [6] (setting [9]) it was 95.5%; in experiment [6] (setting [10]) it was 89.5%. For the same compound, the Her2 level in experiment [2] was 86% (inactive). Besides, in experiment [6] (H69AR cells + 2 uM doxorubicin), the differential viability (reversal) is -5.95% (inactive). The inhibition in experiment [7] is -0.13% (inactive); in experiment [8] it was -4.52% (inactive).
Take `Cc1nc2ccccc2c2oc(C(=O)NCc3ccccn3)cc12`: the viability is 81% in experiment [1]; 81% (inactive) in experiment [3]; 81.4% (inactive) in experiment [4]; 96.8% (inactive) in experiment [5]; 94.6% in experiment [6] (setting [9]); 96.8% in experiment [6] (setting [10]). Also, the Her2 level in experiment [2] was 88% (inactive). Also, in experiment [6] (H69AR cells + 2 uM doxorubicin), the differential viability (reversal) is 2.25% (inactive). In addition, the inhibition in experiment [7] was -1.73% (inactive); in experiment [8], -2.3% (inactive).
On to `COc1ccc(OCC(O)Cn2c(Br)nc3c2c(=O)[nH]c(=O)n3C)cc1` (stereo not given), for which the viability is 84% in experiment [1]; 84% (inactive) in experiment [3]; 62.8% (inactive) in experiment [4]; 28.5% (active) in experiment [5]; 57.1% in experiment [6] (setting [9]); 28.5% in experiment [6] (setting [10]). For the same compound, the Her2 level in experiment [2] was 72% (inactive). For the same compound, the differential viability (reversal) in experiment [6] (H69AR cells + 2 uM doxorubicin) was -28.6% (inactive). The inhibition in experiment [7] was -4.4% (inactive); in experiment [8], 10.7% (inactive).
